Converted amounts (≈) assume the structure as drawn.
Assays:
[1] = test system: Staphylococcus aureus; experiment: Bacteriostatic activity against methicillin-susceptible Staphylococcus aureus NRS52 infected in human THP-1 cells assessed as change in bacterial count after 24 hrs at pH 7.4; format: functional
Summary of the method: (§1)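 Human THP-1 macrophage-like cells were infected with S. aureus to a postphagocytosis inoculum of 1.5 × 10^6 to 3.0 × 10^6 CFU/mg cell protein. Cells were then exposed 24 h to increasing extracellular antibiotic concentrations. Response was the log10 CFU change per mg protein from the postphagocytosis inoculum, n = 3. A Hill function was fitted on log-transformed axes. E0 and Emax were extrapolated to infinitely low and high concentrations. Cs was read by graphical interpolation. Concentrations were expressed as multiples of the broth MIC at pH 5.5 or pH 7.4.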

[2] = test system: Staphylococcus aureus; experiment: Antimicrobial activity against hospital-acquired vancomycin-intermediate Staphylococcus aureus NRS18 infected in human THP-1 cells assessed as bacterial count per mg of cell protein at high extracellular compound concentration after 24 hrs at pH 7.4; format: functional; summary of the method: as §1
[3] = test system: Staphylococcus aureus; experiment: Antimicrobial activity against Panton-valentine leucocidin-positive community-acquired methicillin-resistant Staphylococcus aureus N4042228 infected in human THP-1 cells assessed as change in bacterial count after 24 hrs at pH 7.4; format: functional, organism-based; settings: N4042228, THP-1, 24 h
Summary of the method: (§2)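 THP-1 human macrophages infected with S. aureus (postphagocytosis inoculum 1.5 × 10^6 to 3.0 × 10^6 CFU/mg cell protein), then incubated 24 h with increasing extracellular antibiotic concentrations. Change in log10 CFU/mg cell protein from the postphagocytosis inoculum, n = 3. Hill function fitted on log-transformed data. Low-concentration value (E0) and high-concentration value (Emax) are extrapolated. Where a pH is given, concentrations are expressed as multiples of the broth MIC at that pH.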

[4] = test system: Staphylococcus aureus; experiment: Antimicrobial activity against methicillin-susceptible Staphylococcus aureus NRS52 infected in human THP-1 cells assessed as bacterial count per mg of cell protein at high extracellular compound concentration after 24 hrs; format: functional
Summary of the method: (§3)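 THP-1 macrophages infected as described previously, with a postphagocytosis inoculum of 1.5 × 10⁶ to 3.0 × 10⁶ CFU/mg cell protein. Cells were exposed 24 h to increasing extracellular antibiotic concentrations. Response is the change in log10 CFU/mg protein from the inoculum (n = 3), fitted to a Hill function. E0 and Emax were extrapolated to infinitely low and high concentrations. EC50 and static concentration (graphical interpolation) are expressed as multiples of the broth MIC at pH 5.5 or 7.4.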

[5] = test system: Staphylococcus aureus; experiment: Antimicrobial activity against methicillin-susceptible Staphylococcus aureus […] infected in human THP-1 cells assessed as change in bacterial count after 24 hrs at pH 7.4; format: functional, organism-based; settings: THP-1, 24 h; summary of the method: as §3
[6] = test system: Staphylococcus aureus; experiment: Antimicrobial activity against Panton-valentine leucocidin-positive community-acquired methicillin-resistant Staphylococcus aureus isolate MEH2225605 infected in human THP-1 cells assessed as change in bacterial count after 24 hrs at pH 5.5; format: functional, organism-based; settings: isolate MEH2225605, THP-1, 24 h; summary of the method: as §2
[7] = test system: Staphylococcus aureus; experiment: Antimicrobial activity against hospital-acquired vancomycin-intermediate Staphylococcus aureus NRS126 infected in human THP-1 cells assessed as bacterial count per mg of cell protein at high extracellular compound concentration after 24 hrs at pH 7.4; format: functional; summary of the method: as §3
[8] = test system: Staphylococcus aureus; experiment: Antimicrobial activity against Panton-valentine leucocidin-positive community-acquired methicillin-resistant Staphylococcus aureus STA 44 infected in human THP-1 cells assessed as bacterial count per mg of cell protein at low extracellular compound concentration after 24 hrs; format: functional; summary of the method: as §2
[9] = test system: Staphylococcus aureus; experiment: Bacteriostatic activity against hospital-acquired vancomycin-intermediate Staphylococcus aureus NRS18 infected in human THP-1 cells assessed as change in bacterial count after 24 hrs at pH 5.5; format: functional
Summary of the method: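 Human THP-1 macrophage-like cells were infected with S. aureus; the post-phagocytosis inoculum was 1.5 × 10^6 to 3.0 × 10^6 CFU/mg cell protein. Cells were exposed 24 h to increasing extracellular drug levels. Change in log10 CFU/mg protein from the inoculum was fitted to a Hill function (n = 3). Static concentration was read by graphical interpolation, as a multiple of the pH 5.5 broth MIC.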

[10] = test system: Staphylococcus aureus; experiment: Antimicrobial activity against Panton-valentine leucocidin-positive community-acquired methicillin-resistant Staphylococcus aureus STA 44 infected in human THP-1 cells assessed as bacterial count per mg of cell protein at high extracellular compound concentration after 24 hrs at pH 5.5; format: functional; summary of the method: as §2
[11] = test system: Staphylococcus aureus; experiment: Antimicrobial activity against Panton-valentine leucocidin-positive community-acquired methicillin-resistant Staphylococcus aureus N4090440 infected in human THP-1 cells assessed as change in bacterial count after 24 hrs; format: functional, organism-based; settings: N4090440, THP-1, 24 h; summary of the method: as §2
[12] = test system: Staphylococcus aureus; experiment: Antimicrobial activity against Panton-valentine leucocidin-positive community-acquired methicillin-resistant Staphylococcus aureus N4042228 infected in human THP-1 cells assessed as bacterial count per mg of cell protein at high extracellular compound concentration after 24 hrs; format: functional; summary of the method: as §2
[13] = test system: Staphylococcus aureus; experiment: Bacteriostatic activity against methicillin-susceptible Staphylococcus aureus […] infected in human THP-1 cells assessed as change in bacterial count after 24 hrs at pH 7.4; format: functional; summary of the method: as §1
[14] = test system: Staphylococcus aureus; experiment: Antimicrobial activity against hospital-acquired vancomycin-intermediate Staphylococcus aureus NRS18 infected in human THP-1 cells assessed as bacterial count per mg of cell protein at low extracellular compound concentration after 24 hrs; format: functional; summary of the method: as §1
[15] = test system: Staphylococcus aureus; experiment: Bacteriostatic activity against Panton-valentine leucocidin-positive community-acquired methicillin-resistant Staphylococcus aureus isolate MEH2225605 infected in human THP-1 cells assessed as change in bacterial count after 24 hrs at pH 5.5; format: functional; summary of the method: as §3
[16] = test system: Staphylococcus aureus; experiment: Antimicrobial activity against hospital-acquired vancomycin-intermediate Staphylococcus aureus NRS18 infected in human THP-1 cells assessed as change in bacterial count after 24 hrs at pH 7.4; format: functional, organism-based; settings: NRS18, THP-1, 24 h; summary of the method: as §3
[17] = test system: Staphylococcus aureus; experiment: Antimicrobial activity against methicillin-susceptible Staphylococcus aureus ATCC 25923 infected in human keratinocytes assessed as change in bacterial count after 24 hrs; format: functional, organism-based; settings: ATCC 25923, 24 h
Summary of the method: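 Primary human skin keratinocytes were grown in defined keratinocyte serum-free medium and infected with S. aureus to 1.5 × 10^6 to 3.0 × 10^6 CFU/mg cell protein. Cells were exposed 24 h to increasing extracellular concentrations. Response was the log10 CFU change from the postphagocytosis inoculum, fitted by a Hill equation with slope 1. Cs is the concentration giving CFU equal to the original inoculum, found by graphical interpolation.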

[18] = test system: Staphylococcus aureus; experiment: Bacteriostatic activity against methicillin-susceptible Staphylococcus aureus ATCC 11632 infected in human THP-1 cells assessed as change in bacterial count after 24 hrs at pH 7.4; format: functional; summary of the method: as §1
[19] = test system: Staphylococcus aureus; experiment: Antimicrobial activity against methicillin-susceptible Staphylococcus aureus NRS52 infected in human THP-1 cells assessed as bacterial count per mg of cell protein at high extracellular compound concentration after 24 hrs at pH 5.5; format: functional; summary of the method: as §1
[20] = test system: Staphylococcus aureus; experiment: Antimicrobial activity against hospital-acquired vancomycin-resistant Staphylococcus aureus VRS1 infected in human THP-1 cells assessed as change in bacterial count after 24 hrs at pH 7.4; format: functional, cell-based; settings: VRS1, THP-1, 24 h; summary of the method: as §3
[21] = test system: Staphylococcus aureus; experiment: Bacteriostatic activity against methicillin-susceptible Staphylococcus aureus ATCC 11632 infected in human THP-1 cells assessed as change in bacterial count after 24 hrs at pH 5.5; format: functional; summary of the method: as §1
[22] = test system: Staphylococcus aureus; experiment: Bacteriostatic activity against Panton-valentine leucocidin-positive community-acquired methicillin-resistant Staphylococcus aureus STA 44 infected in human THP-1 cells assessed as change in bacterial count after 24 hrs at pH 5.5; format: functional; summary of the method: as §3

**Q.** What does the source list for `Nc1nc(/C(=N/O)C(=O)N[C@@H]2C(=O)N3C(C(=O)O)=C(/C=C4\CCN([C@@H]5CCNC5)C4=O)CS[C@H]23)ns1` [CEFTOBIPROLE]?
**A.** Activity [1]: 0.6 ×MIC; log10cfu [2]: -0.99; EC50 [3]: 0.33 ×MIC; log10cfu [4]: -1.01; EC50 [5]: 0.2 × MIC; EC50 [6]: 0.54 × MIC; log10cfu [7]: -0.99; log10cfu [8]: 2.82; Activity [9]: 1.97 × MIC; log10cfu [10]: -1.02; EC50 [11]: 0.08 µg/mL (≈ 0.15 µM); log10cfu [12]: -1.12; Activity [13]: 0.6 × MIC; log10cfu [14]: 2.83; Activity [15]: 1.45 × MIC; EC50 [16]: 0.28 ×MIC; EC50 [17]: 0.35 µg/mL (≈ 0.655 µM); Activity [18]: 0.6 × MIC; log10cfu [19]: 1.04; EC50 [20]: 0.28 ×MIC; Activity [21]: 1.19 × MIC; Activity [22]: 1.45 × MIC
